APP 5'UTR act: activates APP 5'UTR luciferase reporter. 190,000 compounds, 1% hits. SH-SY5Y APP 5'UTR luciferase reporter, luminescence; zero percent = DMSO vehicle wells. AID 1276. activation, % at 2 µM;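 active = activation above a set limit, based on mean plus 3 SD of controls, cut at about 140% in these data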
MDM2 E3 inh: inhibitors of human Mdm2 E3 ubiquitin ligase; 210,000 compounds, 0.11% hits; signal enhancement, % at 5 µM; Q00987; cell-based MDM2 ubiquitination luciferase reporter, 2 h; 0 = plate control, 100 = twice control, blank-subtracted;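 active = signal enhancement of 30% or more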;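 note: luminescence tracks abundance of the self-degrading MDM2-luciferase fusion protein; higher signal means inhibition of MDM2 E3 ligase activity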
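Assay system: stable mammalian line carrying autodegrading MDM2–luciferase fusion reporter; amount: 2000 cells seeded into each well; buffer or medium: DMEM; benchmarks: plate control and blank wells; signal: luciferase luminescence; timing: 2 h compound exposure at 37 °C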
STAT1 activator: STAT1 signaling activation. NIH 3T3 STAT1-luciferase reporter, IFN-gamma, luminescence; 100% = IFN-gamma alone, no compound. activation (% of control), % at 5.5 µM. 200,000 compounds, 2.6% hits. AID 932;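 active = activation above the screen-wide mean activation plus 3 SD, cut at about 130% in these data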
NF-kB neuron act: raises NF-kB expression in human neuronal cells | NF-kB reporter expression; stronger effect = higher value | fold change at 12.5 µM | 190,000 compounds, 1.6% hits; in the data active = fold change above about 3.3
AHR activator: activates the human aryl hydrocarbon receptor; P35869; AHR-responsive luciferase reporter cells, luminescence; activation, % at 5 µM; 320,000 compounds, 2.5% hits; AID 2796; in the data active = activation above about 47%
Target sequence (P35869 whole entry, looked up): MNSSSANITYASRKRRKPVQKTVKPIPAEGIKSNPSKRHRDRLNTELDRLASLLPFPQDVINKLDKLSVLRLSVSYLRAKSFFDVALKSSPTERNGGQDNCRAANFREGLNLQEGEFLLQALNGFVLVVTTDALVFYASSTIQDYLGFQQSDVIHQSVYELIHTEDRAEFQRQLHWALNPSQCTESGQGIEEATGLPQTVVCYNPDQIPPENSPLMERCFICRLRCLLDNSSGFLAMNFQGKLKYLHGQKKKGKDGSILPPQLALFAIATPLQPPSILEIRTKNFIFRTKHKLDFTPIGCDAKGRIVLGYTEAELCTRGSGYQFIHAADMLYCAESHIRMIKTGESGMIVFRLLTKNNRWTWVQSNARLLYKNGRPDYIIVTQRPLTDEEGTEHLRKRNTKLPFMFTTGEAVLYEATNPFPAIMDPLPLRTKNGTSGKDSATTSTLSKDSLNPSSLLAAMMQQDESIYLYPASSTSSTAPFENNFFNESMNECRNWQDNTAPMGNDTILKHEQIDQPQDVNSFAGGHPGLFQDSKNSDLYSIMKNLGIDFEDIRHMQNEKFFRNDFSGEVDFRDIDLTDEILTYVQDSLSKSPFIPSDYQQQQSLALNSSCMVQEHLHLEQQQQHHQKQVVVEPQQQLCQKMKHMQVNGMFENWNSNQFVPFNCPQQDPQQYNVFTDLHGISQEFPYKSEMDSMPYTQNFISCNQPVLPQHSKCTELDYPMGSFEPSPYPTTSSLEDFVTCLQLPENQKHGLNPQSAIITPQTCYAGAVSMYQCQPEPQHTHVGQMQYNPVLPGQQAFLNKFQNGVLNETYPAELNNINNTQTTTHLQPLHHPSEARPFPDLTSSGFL
PERK inh: human PERK inhibition, primary cell-based screen | 220,000 compounds, 0.17% hits | Q9NZJ5 | AID 1416 | CHO PERK-DD fusion, SEAP luminescence translation reporter | inhibition, % at 5.6 µM;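 active = inhibition above the mean inhibition of all tested compounds plus 3 SD, set separately per screening campaign, cut at about 2.9% in these data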;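 note: PERK kinase domain activated by AP20187 dimerizer at 100 nM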
A number is an active result; i = inactive; nt = no result given. The list is not random: actives were taken first. Their share in the collection is about 4.5%.

SMILES | APP 5'UTR act | MDM2 E3 inh | STAT1 activator | NF-kB neuron act | AHR activator | PERK inh
CCCCn1c(=O)c(C(=O)Nc2ccccc2N)c(O)c2ccccc21 | nt | nt | nt | nt | 48 | nt
CCC(=O)N1CC(=O)Nc2ccc(Br)cc2C1c1ccccc1 (configuration not stated) | i | i | i | i | i | i
COC(=O)C1C(OC(=O)c2ccccc2)CC2CCC1N2C (configuration not stated) | i | i | i | i | i | i
CNC(=O)Oc1ccc(-c2cn3cc(Cl)ccc3n2)cc1 | i | i | i | 14 | i | i
Cc1ccc2c(c1)c(=O)c1c3n2CCN(CC2CO2)C3CC1 (configuration not stated) | i | i | i | i | i | i
CC(/C=N/NC(=O)c1n[nH]c2c1CCC2)=C\c1ccccc1 | i | nt | i | 6.9 | i | i
CN1CC(C(=O)c2ccccc2)C(C(=O)c2ccccc2)C1 (configuration not stated) | i | i | i | 4.3 | i | i
CCn1cc(C(=O)c2cccs2)c2ccccc21 | i | i | i | i | 49 | i
COc1ccc(-c2cc(=Nc3cccc(C(=O)O)c3)c3cc(C)ccc3o2)cc1 | 139 | i | 136 | i | i | i
Cc1cccc(-n2c(O)c(/C=C3/C(c4ccccc4)=Nc4ccccc43)c(=O)[nH]c2=O)c1 | nt | nt | nt | nt | 76 | i
Cc1cc(C(=O)N=Nc2c(O)n(C)c3ccccc23)c(C)o1 | i | i | 129 | i | i | i
CC(=O)OC1N=C(c2ccccc2)c2ccccc2NC1=O (configuration not stated) | i | i | i | i | i | i
COc1ccc(CCn2c(O)c(C=NCc3ccc4c(c3)OCO4)c(=O)[nH]c2=O)cc1OC | i | i | 143 | i | i | i
COc1ccc(C(=O)C23CN4CN(CN(C4)C2)C3)cc1 | i | i | i | i | i | i
CN(C)CC1CCCCC1OC(=O)Cc1ccc(Cl)c([N+](=O)[O-])c1 (configuration not stated) | nt | nt | nt | nt | i | nt
O=c1[nH]c(=S)[nH]c(O)c1N=Nc1ccc2c(c1)OCCO2 | nt | i | nt | nt | i | i
CC(C)(C)n1cc(C(=O)c2ccccc2OCCCF)cn1 | nt | nt | nt | nt | i | nt
Cc1nc2cc(C(=O)N3CCC4(CC3)OCCO4)ccc2n1-c1ccc(Br)cc1 | i | i | i | i | 56 | i
NN=C(N)N | nt | nt | nt | nt | 53 | nt
CCCCCCOc1ccc(CN2CCN(C)CC2)cc1 | 144 | i | i | i | i | i
O=c1[nH]c(=O)n(Cc2ccccc2)c(O)c1C=Nc1ccc(CN2CCOCC2)cc1 | i | i | i | i | i | i
O=c1[nH]c(=S)n(C2CC2)c(O)c1/C=N/Nc1cccc2ccccc12 | i | i | i | i | 76 | i
COc1ccc(OC)c(-n2c(O)c(C=NCc3ccc4c(c3)OCO4)c(=O)[nH]c2=O)c1 | i | i | i | i | i | i
CC[C@H](C)[C@@H]1O[C@@]2(C=CC1C)CC1C[C@@H](CC=C(C)C(O[C@H]3CC(OC)C(O[C@H]4CC(OC)C(O)C(C)O4)C(C)O3)C(C)C=CC=C3CO[C@@H]4C(O)C(C)=C[C@@H](C(=O)O1)[C@]34O)O2 (some centres not stated) | nt | nt | nt | nt | i | nt
CCn1cc(C(=O)N2CCCCC2)c2ccccc21 | i | i | i | i | i | i
SMILES | APP 5'UTR act | MDM2 E3 inh | STAT1 activator | NF-kB neuron act | AHR activator | PERK inh
O=c1c2cc(Br)ccc2[nH]c(=S)n1-c1ccccc1 | i | i | i | i | 50 | i
O=NN1CCCCC1 | nt | nt | nt | nt | i | nt
CC(C)(C)n1cc(C(=O)c2ccc3ccccc3c2O)cn1 | 212 | i | i | i | i | i
O=c1[nH]c(=S)[nH]c(O)c1N=Nc1ccc(OC(F)F)cc1 | i | i | 147 | i | i | i
O=[N+]([O-])c1ccc(NCc2ccc(Cl)cc2)c2ccncc12 | nt | nt | nt | nt | 65 | nt
O=c1c2ccccc2[nH]c(=S)n1-c1ccc(Br)cc1 | i | i | i | i | i | i
CCOc1cc(-c2nc3c(C)cccn3c2NCC2CCCO2)ccc1O (configuration not stated) | i | i | i | i | i | i
CCCCCn1c(=O)c(C(=O)Nc2ccccc2N)c(O)c2ccccc21 | nt | nt | nt | nt | i | nt
O=C1NC(c2cccnc2)Nc2sc3c(c21)CCCC3 (configuration not stated) | i | i | i | i | 56 | i
Cc1c2ccncc2c(C)c2c1[nH]c1ccccc12 | i | nt | i | i | 67 | i
COC(=O)C1=C(c2c(C)noc2C)C[C@@H]2CC[C@H]1N2C(=O)N1CCc2cc(OC)c(OC)cc2C1 | nt | nt | nt | nt | i | nt
Cc1ccccc1-n1c(O)c(/C=C2/C(c3ccccc3)=Nc3ccccc32)c(=O)[nH]c1=O | i | i | i | i | i | i
C[C@]12CCC3C(CC[C@H]4C[C@H](N)CC[C@]34C)C1CC[C@H]2O (some centres not stated) | nt | nt | nt | nt | i | nt
CN1CCN(C(=O)COc2ccc(-c3nc4ccccc4s3)cc2)CC1 | 135 | i | i | 4.3 | i | i
CN(C)C(=S)SSC(=S)N(C)C | i | 41 | i | i | i | i
N#Cc1ccc(N2CCNCC2)c(F)c1 | i | i | i | i | i | i
CC(N)Cc1c[nH]c2c1ccc1ccccc12 (configuration not stated) | nt | nt | nt | nt | 49 | nt
NC(=S)/N=C/c1c(O)[nH]c(=O)[nH]c1=O | i | i | i | 3.4 | i | i
Cc1ccc(-n2c(O)c(C=Nc3ccccc3N)c(=O)[nH]c2=O)cc1C | 135 | i | 137 | i | i | i
CN1CCc2nc3sc(C(=O)NC4CC4)c(N)c3cc2C1 | i | i | i | i | 55 | i
CN1CCN(C(=O)COc2ccc3ccccc3c2)CC1 | nt | nt | nt | nt | i | nt
COc1ccc(NC(=O)[C@@H](NC(=O)N2C[C@H]3C[C@@H](C2)c2cccc(=O)n2C3)C(C)C)cc1 | nt | nt | nt | nt | i | nt
CC(C)CN1CCN(Cc2cccc3c2OCO3)CC1CCO (configuration not stated) | i | i | i | i | i | i
COC(=O)C1=C(c2cccc(OCc3ccccc3)c2)C[C@@H]2CC[C@H]1N2C(=O)NCc1ccc2[nH]ccc2c1 | nt | nt | nt | nt | i | nt
CN1CCN(Cc2ccc3ccccc3c2)CC1 | nt | nt | nt | nt | i | nt
SMILES | APP 5'UTR act | MDM2 E3 inh | STAT1 activator | NF-kB neuron act | AHR activator | PERK inh
O=c1[nH]c(=S)[nH]c(O)c1N=Nc1ccc2c(c1)OCO2 | i | i | 130 | i | 75 | i
CN1CCc2nc(SCC(=O)OC(C)(C)C)c(C#N)cc2C1 | nt | i | nt | i | i | nt
CNC(=O)O/N=C/c1nn(C(=O)C(C)(C)C)cc1Br | nt | i | nt | nt | i | 3.2
CC1(C)Cc2c(sc3c2C(=O)NC(c2cccnc2)N3)CO1 (configuration not stated) | i | i | i | i | i | i
COc1ccc2c(c1OC)C(=O)OC2c1c(O)n(C2CCCCC2)c(=O)[nH]c1=O (configuration not stated) | i | i | i | i | i | i
O=C(c1ccc(Br)cc1)C12CN3CN(CN(C3)C1)C2 | i | i | i | 14 | i | i
Cc1ccccc1-n1c(O)c(C=Nc2ccc(N(C)C)cc2)c(=O)[nH]c1=O | i | i | i | i | 61 | i

Screening results from PubChem.
